Activity calls are given as the source filed them. The rule behind the calls is not given here.
Columns and labels:
[1] = test system: Human immunodeficiency virus 1; test: Antiviral activity against HIV1 infected in human TZM-bl cells assessed as reduction of viral entry after 48 hrs by luciferase reporter gene assay; type: functional, organism-based
Procedure, shortened: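 Single-round infection of TZM-bl cells (HeLa clone expressing CD4/CCR5 with HIV-1 LTR-driven firefly luciferase) with HIV-1 at 200 TCID50 mixed with test samples. After 48 h, medium was replaced with Bright-Glo reagent and luminescence read. IC50 is the concentration giving 50% RLU reduction versus virus-control wells after background subtraction.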

[2] = test system: Human immunodeficiency virus 1; test: Antiviral activity against HIV1 NL4-3 infected in human MT4 cells assessed as p24 antigen level at 10 uM after 4 days by ELISA; type: functional, organism-based
[3] = test system: Human immunodeficiency virus 1; test: Antiviral activity against HIV1 NL4-3 infected in human MT4 cells assessed as p24 antigen level after 4 days by ELISA; type: functional, organism-based; settings: Human immunodeficiency virus 1, NL4-3, MT4, 96 h
Procedure, shortened: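 MT-4 cells infected with HIV-1 NL4-3 variants at MOI 0.01; supernatants harvested day 4 post-infection for p24 antigen capture ELISA. IC50 is the concentration inhibiting replication by 50%; values are averages of at least three separate experiments.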

MT4 = test: Cytotoxicity against human MT4 cells after 2 days; type: cell-based; settings: mt4, 48 h
[4] = Therapeutic index, ratio of CC50 for human MT4 cells to IC50 for HIV-1 NL4-3; type: cell-based; settings: read-out: Ratio CC50/IC50
Procedure, shortened: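 TI calculated as CC50 (mock-infected MT-4 growth, 2 days) divided by IC50 (HIV-1 NL4-3 replication in MT-4 cells, p24 ELISA at day 4).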

[5] = test system: Human immunodeficiency virus 1; test: Antiviral activity against HIV1 infected in human TZM-bl cells assessed as reduction of viral […] after 48 hrs by luciferase reporter gene assay; type: functional, organism-based
Procedure, shortened: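 Single-round infection of TZM-bl cells (HeLa clone expressing CD4 and CCR5, HIV-1 LTR-driven firefly luciferase) with HIV-1 at 200 TCID50 mixed with samples. Luminescence read after 48 h. IC50 is the concentration giving 50% lower RLU than virus control wells, after subtracting background RLU.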

Compound | Activity [1] | Activity [2] | IC50 [3] | CC50 (MT4) | selectivity ratio [4] | Activity [5]
C=C(C)[C@@H]1CC[C@]2(C(=O)N3CCN(CCCC(=O)O)CC3)CC[C@]3(C)[C@H](CC[C@@H]4[C@@]5(C)CC[C@H](O)C(C)(C)[C@@H]5CC[C@]43C)[C@@H]12 | inactive | inactive |  |  |  | 
C=C(C)[C@@H]1CC[C@]2(C(=O)OCCCCCCCC)CC[C@]3(C)[C@H](CC[C@@H]4[C@@]5(C)CC[C@H](O)C(C)(C)[C@@H]5CC[C@]43C)[C@@H]12 | inactive | inactive |  |  |  | 
C=C(C)[C@@H]1CC[C@]2(C(=O)N3CCC(CCCC(=O)NC)CC3)CC[C@]3(C)[C@H](CC[C@@H]4[C@@]5(C)CC[C@H](O)C(C)(C)[C@@H]5CC[C@]43C)[C@@H]12 | inactive | inactive |  |  |  | 
C=C(C)[C@@H]1CC[C@]2(C(=O)O)CC[C@]3(C)[C@H](CC[C@@H]4[C@@]5(C)CC[C@H](OCOCCOC)C(C)(C)[C@@H]5CC[C@]43C)[C@@H]12 | inactive | inactive |  |  |  | 
C=C(C)[C@@H]1CC[C@]2(C(=O)O)CC[C@]3(C)[C@H](CC[C@@H]4[C@@]5(C)CC[C@H](OCOC)C(C)(C)[C@@H]5CC[C@]43C)[C@@H]12 | inactive | inactive |  |  |  | 
C=C(C)[C@@H]1CC[C@]2(C(=O)OCCCc3ccccc3)CC[C@]3(C)[C@H](CC[C@@H]4[C@@]5(C)CC[C@H](O)C(C)(C)[C@@H]5CC[C@]43C)[C@@H]12 | inactive | inactive |  |  |  | 
C=C(C)[C@@H]1CC[C@]2(C(=O)N3CCC(CCCC(=O)NC)CC3)CC[C@]3(C)[C@H](CC[C@@H]4[C@@]5(C)CC[C@H](OC(=O)CC(C)(C)C(=O)O)C(C)(C)[C@@H]5CC[C@]43C)[C@@H]12 | inactive |  | 240 nM | > 13300 nM | > 55.5 | 
C=C(C)[C@@H]1CC[C@]2(C(=O)OCCCCCC)CC[C@]3(C)[C@H](CC[C@@H]4[C@@]5(C)CC[C@H](OC(=O)CC(C)(C)C(=O)O)C(C)(C)[C@@H]5CC[C@]43C)[C@@H]12 | inactive |  | 1800 nM | 14800 nM | 8.3 | Active
C=C(C)[C@@H]1CC[C@]2(C(=O)N3CCC(CCCC(=O)N4CCOCC4)CC3)CC[C@]3(C)[C@H](CC[C@@H]4[C@@]5(C)CC[C@H](O)C(C)(C)[C@@H]5CC[C@]43C)[C@@H]12 | inactive | inactive |  |  |  | 
C=C(C)[C@@H]1CC[C@]2(C(=O)O)CC[C@]3(C)[C@H](CC[C@@H]4[C@@]5(C)CC[C@H](O)C(C)(C)[C@@H]5CC[C@]43C)[C@@H]12 | Active |  |  |  |  | 
C=C(C)[C@@H]1CC[C@]2(C(=O)OCOCCOC)CC[C@]3(C)[C@H](CC[C@@H]4[C@@]5(C)CC[C@H](OCOCCOC)C(C)(C)[C@@H]5CC[C@]43C)[C@@H]12 | inactive | inactive |  |  |  | 
C#CCOC(=O)[C@]12CC[C@@H](C(=C)C)[C@@H]1[C@H]1CC[C@@H]3[C@@]4(C)CC[C@H](OC(=O)CC(C)(C)C(=O)O)C(C)(C)[C@@H]4CC[C@@]3(C)[C@]1(C)CC2 | inactive |  | 67 nM | 15300 nM | 226 | 
C=C(C)[C@@H]1CC[C@]2(C(=O)N3CCC(CCCC(=O)N4CCOCC4)CC3)CC[C@]3(C)[C@H](CC[C@@H]4[C@@]5(C)CC[C@H](OC(=O)CC(C)(C)C(=O)O)C(C)(C)[C@@H]5CC[C@]43C)[C@@H]12 | inactive |  | 70 nM | 10900 nM | 156 | 
C=C(C)[C@@H]1CC[C@]2(C(=O)OCOC)CC[C@]3(C)[C@H](CC[C@@H]4[C@@]5(C)CC[C@H](OCOC)C(C)(C)[C@@H]5CC[C@]43C)[C@@H]12 | inactive | inactive |  |  |  | 
C=C(C)[C@@H]1CC[C@]2(C(=O)N3CCC(CCCC(=O)NCCN4CCOCC4)CC3)CC[C@]3(C)[C@H](CC[C@@H]4[C@@]5(C)CC[C@H](O)C(C)(C)[C@@H]5CC[C@]43C)[C@@H]12 | inactive | inactive |  |  |  | 
C=C(C)[C@@H]1CC[C@]2(C(=O)OCCCCCC(=O)OCC)CC[C@]3(C)[C@H](CC[C@@H]4[C@@]5(C)CC[C@H](OC(=O)CC(C)(C)C(=O)O)C(C)(C)[C@@H]5CC[C@]43C)[C@@H]12 | inactive |  | 56 nM | 8600 nM | 154 | Active

Compound | Activity [1] | Activity [2] | IC50 [3] | CC50 (MT4) | selectivity ratio [4] | Activity [5]
C#CCOC(=O)[C@]12CC[C@@H](C(=C)C)[C@@H]1[C@H]1CC[C@@H]3[C@@]4(C)CC[C@H](O)C(C)(C)[C@@H]4CC[C@@]3(C)[C@]1(C)CC2 | inactive | inactive |  |  |  | 
C=C(C)[C@@H]1CC[C@]2(C(=O)ON3C(=O)CCC3=O)CC[C@]3(C)[C@H](CC[C@@H]4[C@@]5(C)CC[C@H](O)C(C)(C)[C@@H]5CC[C@]43C)[C@@H]12 | inactive | inactive |  |  |  | 
C=C(C)[C@@H]1CC[C@]2(C(=O)OCOCCOC)CC[C@]3(C)[C@H](CC[C@@H]4[C@@]5(C)CC[C@H](O)C(C)(C)[C@@H]5CC[C@]43C)[C@@H]12 | inactive | inactive |  |  |  | 
C=C(C)[C@@H]1CC[C@]2(C(=O)N3CCN(CCCCC(=O)O)CC3)CC[C@]3(C)[C@H](CC[C@@H]4[C@@]5(C)CC[C@H](O)C(C)(C)[C@@H]5CC[C@]43C)[C@@H]12 | inactive | inactive |  |  |  | 
C=C(C)[C@@H]1CC[C@]2(C(=O)ON3C(=O)CCC3=O)CC[C@]3(C)[C@H](CC[C@@H]4[C@@]5(C)CC[C@H](OC(=O)CC(C)(C)C(=O)O)C(C)(C)[C@@H]5CC[C@]43C)[C@@H]12 | inactive |  | 130 nM | 11000 nM | 86.2 | 
C=C(C)[C@@H]1CC[C@]2(C(=O)OCOC)CC[C@]3(C)[C@H](CC[C@@H]4[C@@]5(C)CC[C@H](O)C(C)(C)[C@@H]5CC[C@]43C)[C@@H]12 | inactive | inactive |  |  |  | 
C=C(C)[C@@H]1CC[C@]2(C(=O)OCCCCCCCC)CC[C@]3(C)[C@H](CC[C@@H]4[C@@]5(C)CC[C@H](OC(=O)CC(C)(C)C(=O)O)C(C)(C)[C@@H]5CC[C@]43C)[C@@H]12 | inactive | inactive |  |  |  | 
C=C(C)[C@@H]1CC[C@]2(C(=O)OCCCCCC(=O)OCC)CC[C@]3(C)[C@H](CC[C@@H]4[C@@]5(C)CC[C@H](O)C(C)(C)[C@@H]5CC[C@]43C)[C@@H]12 | inactive | inactive |  |  |  | 
C=C(C)[C@@H]1CC[C@]2(C(=O)OCc3cn([C@H]4C[C@H](n5cc(C)c(=O)[nH]c5=O)O[C@@H]4CO)nn3)CC[C@]3(C)[C@H](CC[C@@H]4[C@@]5(C)CC[C@H](OC(=O)CC(C)(C)C(=O)O)C(C)(C)[C@@H]5CC[C@]43C)[C@@H]12 | inactive |  | 100 nM | 11000 nM | 101 | 
C=C(C)[C@@H]1CC[C@]2(C(=O)N3CCC(CCCC(=O)NCCCN4CCOCC4)CC3)CC[C@]3(C)[C@H](CC[C@@H]4[C@@]5(C)CC[C@H](O)C(C)(C)[C@@H]5CC[C@]43C)[C@@H]12 | inactive | inactive |  |  |  | 
C=C(C)[C@@H]1CC[C@]2(C(=O)OCCCCCC)CC[C@]3(C)[C@H](CC[C@@H]4[C@@]5(C)CC[C@H](O)C(C)(C)[C@@H]5CC[C@]43C)[C@@H]12 | inactive | inactive |  |  |  | Active
C=C(C)[C@@H]1CC[C@]2(C(=O)OCCC)CC[C@]3(C)[C@H](CC[C@@H]4[C@@]5(C)CC[C@H](O)C(C)(C)[C@@H]5CC[C@]43C)[C@@H]12 | inactive | inactive |  |  |  | Active
C=C(C)[C@@H]1CC[C@]2(C(=O)OCCOCCOCCOCCO)CC[C@]3(C)[C@H](CC[C@@H]4[C@@]5(C)CC[C@H](O)C(C)(C)[C@@H]5CC[C@]43C)[C@@H]12 | inactive | inactive |  |  |  | 
C=C(C)[C@@H]1CC[C@]2(C(=O)OCCC)CC[C@]3(C)[C@H](CC[C@@H]4[C@@]5(C)CC[C@H](OC(=O)CC(C)(C)C(=O)O)C(C)(C)[C@@H]5CC[C@]43C)[C@@H]12 | inactive |  | 88 nM | 10400 nM | 118 | Active
C=C(C)[C@@H]1CC[C@]2(C(=O)OCOC)CC[C@]3(C)[C@H](CC[C@@H]4[C@@]5(C)CC[C@H](OC(=O)CC(C)(C)C(=O)O)C(C)(C)[C@@H]5CC[C@]43C)[C@@H]12 | inactive |  | 170 nM | 12400 nM | 70.9 | 
C=C(C)[C@@H]1CC[C@]2(C(=O)OCCOCCOCCOCCOC(=O)CC(C)(C)C(=O)O)CC[C@]3(C)[C@H](CC[C@@H]4[C@@]5(C)CC[C@H](OC(=O)CC(C)(C)C(=O)O)C(C)(C)[C@@H]5CC[C@]43C)[C@@H]12 | inactive |  | 79 nM | 8900 nM | 111 | 

Source: ChEMBL document CHEMBL2176886, “Anti-AIDS agents 90. novel C-28 modified bevirimat analogues as potent HIV maturation inhibitors” (J Med Chem, 2012)
